{"data": "Experimental data collected from several papers", "cell line": "HT-29", "observed": "cell growth or viability"}
{"Compound": "COc1cc2c(c3c1C(=O)C[C@@H](c1ccccc1)O3)[C@H]1[C@@H](O2)OC(C)(C)[C@@H]1OC(C)=O", "method": "SRB", "time": "72 h", "measurement": "IC50", "result": "> 10000 nM"}
{"Compound": "COc1cc2c(O[C@@H]3O[C@H](CO)[C@@H](O)[C@H](O)[C@H]3O)c3c(c(-c4ccc5c(c4)OCO5)c2cc1OC)C(=O)OC3", "measurement": "IC50", "result": "12000 nM"}
{"Compound": "O=C(N/N=C1\\C(=O)N(Cc2ccccc2)c2ccc(Br)cc21)c1cc2ccccc2[nH]1", "measurement": "IC50", "result": "2260 nM"}
{"Compound": "CCCCCCCC(=O)SCC/C=C/[C@@H]1CC(=O)NCc2nc(cs2)C2=N[C@@](C)(CS2)C(=O)N[C@@H](C(C)C)C(=O)O1", "method": "resazurin", "time": "48 h", "measurement": "IC50", "result": "16.2 nM"}
{"Compound": "COc1c2c(cc3c1OCO3)[C@]13C=C[C@H](OC)C[C@@H]1[N@](C2)C[C@H]3OC(=O)c1ccc2ccccc2c1", "method": "WST-1", "measurement": "IC50", "result": "> 10000 nM"}
{"Compound": "COc1ccc2c(c1)/C(=N/NC(=O)c1cc3ccccc3[nH]1)C(=O)N2Cc1ccccc1", "measurement": "IC50", "result": "2280 nM"}
{"Compound": "c1ccc2c(c1)[I+]c1ccccc1-2", "method": "trypan blue", "time": "48 h", "measurement": "IC50", "result": "~100 nM"}
{"Compound": "O=C(N/N=C1\\C(=O)N(Cc2ccccc2)c2ccc(F)cc21)c1cc2ccccc2[nH]1", "tested at": "30 µM", "measurement": "inhibition", "result": "94.3%"}
{"Compound": "COc1c2c(cc3c1OCO3)[C@]13C=C[C@H](OC)C[C@@H]1[N@](C2)C[C@H]3OC(=O)c1ccoc1", "method": "WST-1", "measurement": "IC50", "result": "> 10000 nM"}
{"Compound": "N.N.[Cl][Pt][Cl]", "method": "SRB", "time": "48 h", "measurement": "IC50", "result": "20000 nM"}
{"Compound": "COc1ccc2[nH]cc(CCNc3nccc(Nc4cccc5c4ccn5C)n3)c2c1", "method": "fluorescence", "time": "72 h", "measurement": "IC50", "result": "3.9 nM"}
